# Compound activity as filed in PubChem.
# ARNT-TACC3 inh: disruptors of ARNT/TACC3 protein interaction, primary screen, biochemical, AlphaScreen, single concentration. AID 623870, 2012. Transforming acidic coiled-coil-containing protein 3 (Homo sapiens), Q9Y6A5. inhibition, % at 9.99 µM. 390,000 compounds, 0.66% hits. AlphaScreen His-ARNT PAS-B/GST-TACC3 binding, luminescence; TACC3 fragment carries E629A point mutation;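 active = mean inhibition of replicates at least 50% and at least half of replicates each reaching 50%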
# CAL PDZ FP-1: untagged CAL PDZ binding inhibitors, primary screen, biochemical, fluorescence polarization, HTS; Golgi-associated PDZ and coiled-coil motif-containing protein (Homo sapiens), Q9HD26; purified CAL PDZ, TMR-peptide fluorescence polarization, 1 h; inhibition, % at 24.9 µM; 300,000 compounds, 0.92% hits;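 active = mean inhibition of at least 30% with at least half of replicates also reaching 30%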
# CAL PDZ FP-2: CAL PDZ peptide-binding inhibitors, primary screen, biochemical, fluorescence polarization, Cer-tagged CAL PDZ, HTS. Golgi-associated PDZ and coiled-coil motif-containing protein (Homo sapiens), Q9HD26. purified CAL PDZ, TMR-peptide fluorescence polarization, 1 h. inhibition, % at 20 µM. 330,000 compounds, 0.02% hits;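 active = highest replicate inhibition of at least 40%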
#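 Control set: unlabelled peptide and DMSO controls / Material: purified CerCALP PDZ construct / Timing: 1 h incubation at room temperature before polarization reading / Doses: 20 µM, one dose / Detection: fluorescence polarization (mP)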
# DYRK1A inh: rat Dyrk1A kinase inhibitors, primary screen, biochemical, single point, plate reader. inhibition, % at 12.5 µM. ADP-Glo luminescence, NFATc1 peptide. 310,000 compounds, 0.43% hits. Dual specificity tyrosine-phosphorylation-regulated kinase 1A (Rattus norvegicus), Q63470; in the data active = inhibition above about 50%
# A number is an active result; - = inactive; . = no result given; ! = repeats disagree. Only some compounds are listed: those with a hit (about 1.4% of all), similar ones and a draw of the others.
SMILES,ARNT-TACC3 inh,CAL PDZ FP-1,CAL PDZ FP-2,DYRK1A inh
O=C(C[n+]1ccccc1)N/N=C/c1cc(Br)cc(Br)c1O,64,-,.,-
O=C(C[C@H]1CC[C@@H]2[C@H](COC[C@@H](O)CN2C(=O)c2cnccn2)O1)NCc1ccc(F)cc1,-,.,.,.
COc1cccc(NC(=O)CSc2ccc3nnc(-c4ccccn4)n3n2)c1,-,-,-,-
C[C@H](NC(=O)C[C@H]1CC[C@H]2[C@@H](COC[C@@H](O)CN2C(=O)Nc2cc(Cl)cc(Cl)c2)O1)c1ccccc1,-,.,.,.
Cc1cc(Cl)c(C)c(S(=O)(=O)Oc2ccccc2NC(=O)CCC(=O)O)c1Cl,28.2,-,-,-
CCCC#Cc1ccc2c(c1)O[C@@H](CN(C)C(=O)C1CC1)[C@H](C)CN([C@@H](C)CO)S2(=O)=O,-,.,.,.
O=C1CN(C(=O)COC(=O)C23CC4CC(CC(O)(C4)C2)C3)c2ccccc2N1,-,39,-,-
Cc1ccccc1Nc1cc2ccccc2c(=O)[nH]1,-,-,-,52.4
COc1ccccc1NC(=O)N[C@@H]1CC[C@@H](CCNC(=O)Cc2ccccn2)O[C@H]1CO,-,.,.,.
C[C@H]1CN([C@@H](C)CO)C(=O)c2cc(NC(=O)C3CC3)ccc2O[C@@H]1CN(C)C,-,.,.,.
O=C(Nn1cc(C(=O)Nc2ccccc2F)c2ccccc2c1=O)c1cnccn1,60.4,-,-,.
COc1ccc(CN(C)C[C@@H]2OCCCC[C@H](C)Oc3ccc(NC(=O)Nc4ccccc4)cc3C(=O)N([C@H](C)CO)C[C@@H]2C)cc1,-,.,.,.
C[C@H](CO)N1C[C@H](C)[C@H](CN(C)S(=O)(=O)c2ccccc2)OCCCC[C@H](C)Oc2ccc(NC(=O)Nc3ccc(F)cc3)cc2C1=O,-,.,.,.
CC(C)[C@H](NC(=O)c1ccccc1)C(=O)OCc1nnc(-c2ccccc2)o1,-,-,-,-
COC(=O)/C(=C/Nc1ccccc1)[N+](=O)[O-],.,-,-,-
Cc1ccc(S(=O)(=O)c2nc(Nc3ccccc3C#N)sc2Cl)cc1,-,-,-,-
c1cncc(-c2nc3cc4ccccc4cc3[nH]2)c1,-,-,-,-
Cc1ccc(-n2ncc(Cl)c2C(=O)NC2CC2)cc1,-,59,-,-
O=C(C[C@H]1C[C@@H]2c3cc(NC(=O)NC4CCCCC4)ccc3O[C@@H]2[C@@H](CO)O1)NCC1CC1,-,.,.,.
O=C(N/N=C/C=C\c1ccco1)c1ccccn1,67.7,-,-,-
Cc1ccc(NC(=O)OCCNC(=O)OC(C)C)cc1,-,37.6,-,-
Cc1c(C(=O)N2CCN(c3ccc(F)cc3)CC2)sc2nc3n(c(=O)c12)CCC3,-,86.1,-,-
CCOc1cccc2c1OC1(C)CC2NC(=O)N1c1cccc(Cl)c1 (configuration not stated),-,93,.,-
COC(CNC(=O)CNC(=S)N(Cc1ccccc1)Cc1cccnc1)OC,-,84,-,-
O=C(Nc1nnc(-c2ccccn2)o1)c1cccc(Cl)c1,52,-,-,.
SMILES,ARNT-TACC3 inh,CAL PDZ FP-1,CAL PDZ FP-2,DYRK1A inh
O=C(C[C@H]1CC[C@H]2[C@@H](COC[C@H](O)CN2Cc2ccccc2)O1)NCCc1ccccc1,-,.,.,.
COc1cc(C2NC(=O)NC(C)=C2C(=O)OC2CCCCC2)cc(Br)c1O (configuration not stated),-,-,88,-
O=C(COC(=O)c1ccc(NC(=O)C2CC=CCC2C(=O)O)cc1)c1ccccc1 (configuration not stated),-,66.8,.,-
C[C@@H]1CCCCO[C@@H](CN(C)S(=O)(=O)c2cccs2)[C@H](C)CN([C@@H](C)CO)C(=O)c2cc(NC(=O)Nc3cccc4ccccc34)ccc2O1,-,.,.,.
Cc1ccc(S(=O)(=O)N(C)C[C@@H]2Oc3ccc(NC(=O)Nc4ccc(F)cc4)cc3C(=O)N([C@H](C)CO)C[C@H]2C)cc1,-,.,.,.
COc1cccc(NC(=O)CSc2nc3ccsc3c(=O)n2-c2ccc(C(=O)O)cc2)c1,-,43.5,-,-
CCCn1cc(NC(=O)c2cc(-c3ccccc3)on2)cn1,-,-,-,-
